Test results from ChEMBL document CHEMBL4392831, “Discovery of a novel class of potent and selective tetrahydroindazole-based sigma-1 receptor ligands” (Bioorg Med Chem, 2019).
pKi: −log10 of the molar value.

Legend:
[1] = Stability in mouse liver microsomes assessed as parent compound remaining at 10 uM in presence of NADPH incubated for 60 mins at 37 degC by UPLC/MS analysis; assay type: ADME, Microsome; details: 1 h
Procedure, shortened: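 Mouse liver microsomes at 0.4 mg/mL with NADPH cofactor in phosphate buffer (0.5 M), compound at 10 μM, verapamil control. T0 sample quenched at once; others shaken 60 min at 37 °C, then stopped with 2 volumes ice-cold acetonitrile. After centrifugation, parent quantified by UPLC/MS in SRM mode. % remaining = (conc at 60 min / conc at 0 min) ×100. Duplicate runs, mean reported.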

[2] = target: T1, Sigma non-opioid intracellular receptor 1 (Homo sapiens, UniProt Q99720); test: Displacement of [3H]-(+)-pentazocine from sigma1 receptor (unknown origin) expressed in HEK293 cell membranes after 120 mins by microbeta scintillation counting method
Procedure, shortened: (§1)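 Radioligand binding run by an external screening program; sigma-1 tracer [3H]-pentazocine, sigma-2 tracer [3H]-DTG. Each compound first tested at a single 10 μM concentration. Those giving >50% inhibition were then titrated over a dose range to derive pKi.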

[3] = target: Sigma intracellular receptor 2 (Homo sapiens, UniProt Q5BJF2); test: Displacement of [3H]-DTG from sigma2 receptor (unknown origin) after 120 mins in presence of sigma1 […] (+)-SKF10047 by microbeta scintillation counting method; details: for Ki: read-out: pKi (converted); procedure, shortened: as §1
[4] = Thermodynamic solubility in pH 7.4 PBS buffer incubated for 16 hrs by UV-absorption spectroscopy; assay type: physicochemical; details: pH 7.4, 16 h
Procedure, shortened: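 A standard curve per compound was built from UV absorbance of acetonitrile dilutions (500 to 0.9 μM, DMSO held at 0.5%) made from DMSO stock. For the sample, 1 mg compound in 1 mL PBS pH 7.4 was stirred at 500 rpm for 16 h at room temperature, then equilibrated 30 min and passed through a 0.2 μm filter. Filtrate UV absorbance was read on a plate reader and solubility extrapolated from the curve.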

Homo sapiens = species: Homo sapiens; test: Selectivity for sigma1 receptor (unknown origin) over sigma2 receptor (unknown origin)
[5] = Displacement of [3H]-DTG from sigma2 receptor in guinea pig brain membranes after 120 mins in presence of sigma1 […] (+)-SKF10047 by microbeta scintillation counting method; assay type: cell membranes, Cavia porcellus
[6] = target: T1, Sigma non-opioid intracellular receptor 1; test: Displacement of [3H]-(+)-pentazocine from recombinant human sigma1 receptor expressed in HEK293 cell membranes after 120 mins by microbeta scintillation counting method

T1 sequence (Q99720 whole entry): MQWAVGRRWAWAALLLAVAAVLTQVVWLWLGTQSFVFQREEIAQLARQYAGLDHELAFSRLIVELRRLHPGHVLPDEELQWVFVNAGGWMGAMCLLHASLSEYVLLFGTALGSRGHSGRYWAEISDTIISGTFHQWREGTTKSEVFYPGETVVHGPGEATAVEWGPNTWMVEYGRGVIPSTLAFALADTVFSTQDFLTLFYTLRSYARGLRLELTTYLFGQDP
Chain of Sigma intracellular receptor 2 (Q5BJF2 whole entry): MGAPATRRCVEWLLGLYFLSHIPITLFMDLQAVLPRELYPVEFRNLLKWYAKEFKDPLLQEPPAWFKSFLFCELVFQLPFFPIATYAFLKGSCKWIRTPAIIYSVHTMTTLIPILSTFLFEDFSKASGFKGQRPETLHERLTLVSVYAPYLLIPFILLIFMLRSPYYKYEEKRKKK

Row | SMILES | pKi [2] | Ki [3] [nM] | also measured
1 | O=C(c1c2c(nn1-c1ccccc1)CCC(NCCc1ccc3c(c1)OCO3)C2)N1CCCCC1 (stereo unspecified) | 7.20 | 31.6 | Stability [1]: 24%; Therm solubility [4]: 655 µM
2 | O=C(c1c2c(nn1-c1ccc(F)cc1)CCC(NCc1ccc(F)cc1)C2)N1CCCCC1 (stereo unspecified) |  |  | Stability [1]: 25%; pKi ([3]; read-out: Ki): < 5.00; Therm solubility [4]: 110 µM; Selectivity ratio (Homo sapiens): > 500
3 | Cc1ccccc1NC(=N)Nc1ccccc1C [DITOLYLGUANIDINE] |  |  | pKi [5]: 7.55
4 | NC(=O)c1ccc(-n2nc3c(c2C(=O)N2CCCCC2)CC(NCCc2ccccc2)CC3)cc1 (stereo unspecified) | 6.20 |  | 
5 | O=C(c1nn(-c2ccccc2)c2c1CC(NCc1ccccc1)CC2)N1CCCCC1 (stereo unspecified) | 6.20 | 501 | Stability [1]: 0.3%; Therm solubility [4]: 1570 µM
6 | c1ccc(OCc2cc(OC[C@@H]3CCCN3)no2)cc1 |  |  | pKi [5]: 5.88; pKi [6]: 8.39
7 | CCCn1nc(C(=O)N2CCCCC2)c2c1CCC(NCCc1ccc(O)cc1)C2 (stereo unspecified) |  | 251 | 
8 | CC(C)=CCN1CC[C@]2(C)c3cc(O)ccc3C[C@H]1[C@H]2C [(+)-PENTAZOCINE] |  |  | pKi [5]: 5.81
9 | O=C(c1c2c(nn1-c1ccc(F)cc1)CCC(NCCc1ccncc1)C2)N1CCCCC1 (stereo unspecified) | 7.00 |  | Stability [1]: 21%
10 | O=C(c1nn(-c2ccccc2)c2c1CC(NCCc1ccc(C(F)(F)F)cc1)CC2)N1CCCCC1 (stereo unspecified) | 6.50 |  | 
11 | O=C(c1c2c(nn1-c1ccccc1)CCC(NCc1ccc(F)cc1)C2)N1CCCCC1 (stereo unspecified) | 7.50 | 158 | Stability [1]: 7%; Therm solubility [4]: 508 µM
12 | O=C(c1c2c(nn1-c1ccc(O)cc1)CCC(NCCc1ccccc1)C2)N1CCCCC1 (stereo unspecified) | 6.50 | 251 | 
13 | O=C(c1nn(Cc2ccccc2)c2c1CC(NCc1ccc(F)cc1)CC2)N1CCCCC1 (stereo unspecified) | 6.60 |  | 
14 | O=C(c1c2c(nn1-c1ccccc1)CCC(NCCc1ccc(C(F)(F)F)cc1)C2)N1CCCCC1 (stereo unspecified) | 6.70 |  | 
15 | O=C(c1nn(-c2ccccc2)c2c1CC(NCCc1ccc(F)cc1)CC2)N1CCCCC1 (stereo unspecified) | 6.90 | 100 | 
16 | CCCn1nc(C(=O)N(C)C)c2c1CCC(NCCc1ccc(C(F)(F)F)cc1)C2 (stereo unspecified) | 5.60 | 631 | 
17 | O=C(c1nn(-c2ccccc2)c2c1CC(NCCc1ccc3c(c1)OCO3)CC2)N1CCCCC1 (stereo unspecified) | 6.30 | 316 | 
18 | Clc1ccc(Cn2cc(NCCN3CCOCC3)nn2)cc1Cl |  |  | pKi [5]: < 5.00
19 | CCCn1nc(C(=O)N(C)C)c2c1CCC(NCc1ccc(F)cc1)C2 (stereo unspecified) |  | 2000 | Stability [1]: 21%; Therm solubility [4]: 1780 µM
20 | Cc1nc(-c2ccc(Cl)cc2)nc(OCCCN2CCCCC2)c1Cl |  |  | pKi [5]: 5.85; pKi [6]: 8.96
21 | CCCn1nc(C(=O)N(C)C)c2c1CCC(NCCc1ccc3c(c1)OCO3)C2 (stereo unspecified) | 6.30 | 398 | 
22 | O=C(c1nn(-c2ccccc2)c2c1CC(NCCc1cccc(O)c1)CC2)N1CCCCC1 (stereo unspecified) | 6.70 |  | 
23 | O=C(c1c2c(nn1-c1ccccc1)CCC(NCc1ccccc1)C2)N1CCCCC1 (stereo unspecified) | 7.40 | 126 | 
